The record followed here is ChEMBL document CHEMBL4118066, “QSAR-driven design, synthesis and discovery of potent chalcone derivatives with antitubercular activity” (Eur J Med Chem, 2017).

≈ marks a conversion by molar mass, not a printed value.

Assay [1] deals with Mycobacterium tuberculosis. As to the kind of experiment: Antitubercular activity against rifampin-resistant Mycobacterium tuberculosis H37Rv ATCC 35838 after 7 days under normoxic condition by microplate Alamar blue assay. Conditions: H37Rv ATCC 35838, 168 h. In kind it is functional. A digest of the protocol: (§1)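 Replicating, normoxic cultures in Middlebrook 7H12 medium, exposed to compound for 7 d at 37 °C. Resazurin plus Tween 80 then added for a further 24 h at 37 °C. Fluorescence read at ex/em 530/590 nm. MIC is the lowest concentration giving 90% lower fluorescence than controls.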

Assay [2] has as its system Mycobacterium tuberculosis. As to the kind of experiment: Antitubercular activity against isoniazid-resistant Mycobacterium tuberculosis H37Rv ATCC 35822 after 7 days under normoxic condition by microplate Alamar blue assay. The class given is functional. The note with it: H37Rv ATCC 35822, 168 h. A digest of the protocol: as §1

For the compound `Cc1ccc(C(=O)/C=C/c2ccc([N+](=O)[O-])s2)cc1`, the MIC90 was determined as 1.21 µM (≈ 0.331 µg/mL) in assay [1] and 0.96 µM (≈ 0.262 µg/mL) in assay [2].

For `O=C(/C=C/c1ccc([N+](=O)[O-])o1)c1ccc(N2CCNCC2)cc1`, the MIC90 came out at 0.76 µM (≈ 0.249 µg/mL) in assay [1] and 0.19 µM (≈ 0.0622 µg/mL) in assay [2].

In the case of `CSc1ccc(C(=O)/C=C/c2ccc([N+](=O)[O-])s2)cc1`, the values for the MIC90 in assay [1] and in assay [2] were 0.14 µM (≈ 0.0428 µg/mL) and 0.22 µM (≈ 0.0672 µg/mL), respectively.

Turning to `CCCCc1ccc(C(=O)/C=C/c2ccc([N+](=O)[O-])s2)cc1`, the MIC90 in assay [1] turned out to be 0.48 µM (≈ 0.151 µg/mL); in assay [2] it was 0.31 µM (≈ 0.0978 µg/mL).

`CC(C)(C)c1ccc(C(=O)/C=C/c2ccc([N+](=O)[O-])o2)cc1`: the values for the MIC90 in assay [1] and in assay [2] were 0.29 µM (≈ 0.0868 µg/mL) and 0.22 µM (≈ 0.0659 µg/mL), respectively.

Consider `Cc1ccccc1C(=O)/C=C/c1ccc([N+](=O)[O-])o1`, for which the MIC90 in assay [1] turned out to be 1.08 µM (≈ 0.278 µg/mL); in assay [2], 1.07 µM (≈ 0.275 µg/mL).

For the compound `CO[C@H]1/C=C/O[C@@]2(C)Oc3c(C)c(O)c4c(O)c(c(/C=N/N5CCN(C)CC5)c(O)c4c3C2=O)NC(=O)/C(C)=C\C=C\[C@H](C)[C@H](O)[C@@H](C)[C@@H](O)[C@@H](C)[C@H](OC(C)=O)[C@@H]1C` [RIFAMPIN], the MIC90 in assay [1] was greater than 1 µM.

Take `O=C(/C=C/c1ccc([N+](=O)[O-])o1)c1ccc(-c2ccccc2)cc1`: the MIC90 in assay [1] was determined as 3.45 µM (≈ 1.1 µg/mL); in assay [2], 0.29 µM (≈ 0.0926 µg/mL).

Turning to `CSc1ccc(C(=O)/C=C/c2ccc([N+](=O)[O-])o2)cc1`, the MIC90 turned out to be 0.24 µM (≈ 0.0694 µg/mL) in assay [1] and 0.8 µM (≈ 0.231 µg/mL) in assay [2].

For the compound `O=C(/C=C/c1ccc(Cl)s1)c1ccc(-n2ccnc2)cc1`, the figures for the MIC90 in assay [1] and in assay [2] were 8.89 µM (≈ 2.8 µg/mL) and 9.03 µM (≈ 2.84 µg/mL), respectively.

On to `O=C(/C=C/c1ccc([N+](=O)[O-])o1)c1ccc(N2CCCCC2)cc1`, for which the results for the MIC90 in assay [1] and in assay [2] were 0.07 µM (≈ 0.0228 µg/mL) and less than 0.03 µM, respectively.

As for `COc1ccc(/C=C/C(=O)c2cccc(Br)c2)cc1`, the MIC90 in assay [1] was 9.28 µM (≈ 2.94 µg/mL); in assay [2] it was 4.94 µM (≈ 1.57 µg/mL).

Turning to `O=C(/C=C/c1ccc([N+](=O)[O-])o1)c1cccc(Br)c1`, the MIC90 in assay [1] is 1.88 µM (≈ 0.606 µg/mL); in assay [2] it was 1.12 µM (≈ 0.361 µg/mL).

As to `O=C(/C=C/c1ccc([N+](=O)[O-])o1)c1ccc(C2CCCCC2)cc1`, the MIC90 in assay [1] amounted to 1.12 µM (≈ 0.364 µg/mL); in assay [2], 1.23 µM (≈ 0.4 µg/mL).

For `NNC(=O)c1ccncc1` [ISONIAZID], in assay [2], the MIC90 is greater than 5 µM.

As to `CCCCc1ccc(C(=O)/C=C/c2ccc([N+](=O)[O-])o2)cc1`, the MIC90 in assay [1] stood at 4.7 µM (≈ 1.41 µg/mL); in assay [2], 2.23 µM (≈ 0.667 µg/mL).

Take `COc1ccc(/C=C/C(=O)c2cccc(I)c2)cc1`: the MIC90 amounted to 8.31 µM (≈ 3.03 µg/mL) in assay [1] and 7.75 µM (≈ 2.82 µg/mL) in assay [2].

For the compound `O=C(/C=C/c1ccc([N+](=O)[O-])o1)c1ccc(N2CCOCC2)cc1`, the MIC90 is 0.55 µM (≈ 0.181 µg/mL) in assay [1] and 0.11 µM (≈ 0.0361 µg/mL) in assay [2].

`O=C(/C=C/c1ccc([N+](=O)[O-])o1)c1ccc(-n2ccnc2)cc1`: the MIC90 in assay [1] worked out at 1.19 µM (≈ 0.368 µg/mL); in assay [2], 1.44 µM (≈ 0.445 µg/mL).

Regarding `O=C(/C=C/c1ccc([N+](=O)[O-])o1)c1ccc(Br)cc1`, the MIC90 was 0.76 µM (≈ 0.245 µg/mL) in assay [1] and 0.58 µM (≈ 0.187 µg/mL) in assay [2].

`CC(C)(C)c1ccc(C(=O)/C=C/c2ccc([N+](=O)[O-])s2)cc1`: the MIC90 was 0.14 µM (≈ 0.0442 µg/mL) in assay [1] and 0.15 µM (≈ 0.0473 µg/mL) in assay [2].

For the compound `O=C(/C=C/c1ccc([N+](=O)[O-])s1)c1ccc(-n2ccnc2)cc1`, the MIC90 in assay [1] amounted to 0.6 µM (≈ 0.195 µg/mL); in assay [2], 0.3 µM (≈ 0.0976 µg/mL).

`O=C(/C=C/c1ccc([N+](=O)[O-])o1)c1ccc(I)cc1`: the MIC90 in assay [1] was 1.18 µM (≈ 0.436 µg/mL); in assay [2] it was 1.08 µM (≈ 0.399 µg/mL).

Turning to `Cc1cccc(C(=O)/C=C/c2ccc([N+](=O)[O-])o2)c1`, the MIC90 in assay [1] worked out at 3.78 µM (≈ 0.972 µg/mL); in assay [2] it was 1.93 µM (≈ 0.496 µg/mL).
